Experimental data as given in PubChem BioAssay AID602225 (Southern Research Specialized Biocontainment Screening …, 2012).
Inconclusive results are not listed. Activity calls are given as the source filed them.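 How the source made its calls: active means viability below 80% at one or more tested concentrations, meaning the compound is toxic to the cells; inconclusive means replicate runs disagree on whether viability fell below 80%; inactive means viability of 80% or more at every dose.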

system: Vero E6 viability, CellTiter-Glo luminescence, 72 h; assay: viability of Vero E6 cells under compound – set 2, cytotoxicity control for PfM18AAP inhibitor project, dose response (AID 602225); conditions: not given
Procedure, shortened: (§1)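 Material: Vero E6 cells. Dosing: 10-point dose series in 2-fold dilution steps. Incubation: 72 h compound treatment, 37 °C. Detection: CellTiter-Glo luminescence measurement of viable cells. Evaluation: % viability and fitted CC50.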

Compound | CC50 [µM]
COc1ccc(CCNc2c3ccccc3nc3ccccc23)cc1OC | 13.9
Oc1ccc(CCNc2c3ccccc3nc3ccccc23)cc1O | 30.9
COc1ccc(CCN(C)c2c3ccccc3nc3ccccc23)cc1OC | 27.8
COc1ccc(CCNC(c2ccccc2)c2ccccc2)cc1OC | 32.6
CCc1ccc(NC(=O)Cc2nc(-c3ccc(O)c(O)c3)cs2)cc1 | 28.7

system: not listed separately; assay: as above; conditions: Vero E6 viability, CellTiter-Glo luminescence, 72 h; at 50 µM (top of the series)
Procedure, shortened: as §1

Compound | viability
COc1ccc(CCCN2CCN(C)CC2)cc1OC | 100% (inactive)
CN1CCN(c2nc(-c3ccc(O)c(O)c3)cs2)CC1 | 102% (inactive)
CN1CCN(CCc2ccc(O)c(O)c2)CC1 | 103% (inactive)
Oc1ccc(CCNc2ccnc3ccccc23)cc1O | 100% (inactive)
CN1CCN(CCCc2ccc(O)c(O)c2)CC1 | 93.4% (inactive)
Oc1ccc(-c2csc(Nc3ncccn3)n2)cc1O | 90.7% (inactive)
